How the values were obtained:
IMR-32 [1] = test: Growth inhibition of human IMR32 cells at 50 uM after 48 hrs by sulpharhodamine B assay; format: functional; settings: IMR-32, 48 h, read-out: GI
Procedure, shortened: (§1)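 This is the SRB protein-stain assay on adherent cells in RPMI-1640/MEM with 10% FCS. Each compound in DMSO (vehicle <0.2%) was applied at a single fixed concentration for 48 h. Cells were fixed with TCA and stained with SRB, and the dye was solubilised in Tris and read at 570/620 nm. Percent growth inhibition is relative to vehicle-treated controls, reported as mean ± SD of three experiments run in triplicate.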

MCF7 [2] = test: Cytotoxicity against human MCF7 cells after 48 hrs by sulpharhodamine B assay; format: functional, cell-based; settings: MCF7, 48 h
Procedure, shortened: (§2)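 Cells were grown in RPMI-1640/MEM with 10% FCS and penicillin/streptomycin at 37 °C under 5% CO2, then seeded and left to adhere overnight. Analogs in DMSO (vehicle <0.2%) were added at several concentrations for 48 h. Cells were fixed with cold 50% TCA, stained with 0.4% SRB in 1% acetic acid, solubilised in 10 mM Tris, and read at OD 570/620 nm. IC50 came from non-linear regression.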

THP-1 [3] = test: Growth inhibition of human THP1 cells at 30 uM after 48 hrs by sulpharhodamine B assay; format: functional; settings: THP-1, 48 h, read-out: GI
Procedure, shortened: (§3)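 Cells grown in RPMI-1640/MEM with 10% FCS, penicillin/streptomycin, 37 °C, 5% CO2. Seeded in 96-well plates, allowed to adhere overnight, then exposed 48 h to analogs in DMSO (vehicle <0.2% in controls). TCA-fixed, stained with 0.4% SRB in 1% acetic acid, dye solubilized in 10 mM Tris base, OD 570 nm (ref 620 nm). Mean ± SD of three experiments run in triplicate.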

DU-145 [4] = test: Growth inhibition of human DU145 cells at 5 uM after 48 hrs by sulpharhodamine B assay; format: functional; settings: DU-145, 48 h, read-out: GI; procedure, shortened: as §1
PC-3 [5] = test: Growth inhibition of human PC3 cells at 50 uM after 48 hrs by sulpharhodamine B assay; format: functional; settings: PC-3, 48 h, read-out: GI; procedure, shortened: as §3
THP-1 [6] = test: Cytotoxicity against human THP1 cells after 48 hrs by sulpharhodamine B assay; format: functional, cell-based; settings: THP-1, 48 h; procedure, shortened: as §2
IMR-32 [7] = test: Growth inhibition of human IMR32 cells at 30 uM after 48 hrs by sulpharhodamine B assay; format: functional; settings: IMR-32, 48 h, read-out: GI; procedure, shortened: as §1
HCT-15 [8] = test: Growth inhibition of human HCT15 cells at 20 uM after 48 hrs by sulpharhodamine B assay; format: functional; settings: HCT-15, 48 h, read-out: GI; procedure, shortened: as §1
IMR-32 [9] = test: Growth inhibition of human IMR32 cells at 5 uM after 48 hrs by sulpharhodamine B assay; format: functional; settings: IMR-32, 48 h, read-out: GI; procedure, shortened: as §1
A549 [10] = test: Growth inhibition of human A549 cells at 10 uM after 48 hrs by sulpharhodamine B assay; format: functional; settings: A549, 48 h, read-out: GI; procedure, shortened: as §1
HEp-2 [11] = test: Growth inhibition of human Hep2 cells at 30 uM after 48 hrs by sulpharhodamine B assay; format: functional; settings: HEp-2, 48 h, read-out: GI; procedure, shortened: as §1
MCF7 [12] = test: Growth inhibition of human MCF7 cells at 10 uM after 48 hrs by sulpharhodamine B assay; format: functional; settings: MCF7, 48 h, read-out: GI; procedure, shortened: as §1
HeLa [13] = test: Growth inhibition of human HeLa cells at 50 uM after 48 hrs by sulpharhodamine B assay; format: functional; settings: read-out: GI; procedure, shortened: as §1
MCF7 [14] = test: Growth inhibition of human MCF7 cells at 5 uM after 48 hrs by sulpharhodamine B assay; format: functional; settings: MCF7, 48 h, read-out: GI; procedure, shortened: as §1
HEp-2 [15] = test: Growth inhibition of human Hep2 cells at 5 uM after 48 hrs by sulpharhodamine B assay; format: functional; settings: HEp-2, 48 h, read-out: GI; procedure, shortened: as §1
SF-295 = test: Cytotoxicity against human SF295 cells after 48 hrs by sulpharhodamine B assay; format: functional, cell-based; settings: SF-295, 48 h; procedure, shortened: as §2
A549 [16] = test: Growth inhibition of human A549 cells at 50 uM after 48 hrs by sulpharhodamine B assay; format: functional; settings: A549, 48 h, read-out: GI; procedure, shortened: as §1
HEp-2 [17] = test: Growth inhibition of human Hep2 cells at 10 uM after 48 hrs by sulpharhodamine B assay; format: functional; settings: HEp-2, 48 h, read-out: GI; procedure, shortened: as §1
OVCAR-5 [18] = test: Growth inhibition of human OVCAR5 cells at 30 uM after 48 hrs by sulpharhodamine B assay; format: functional; settings: OVCAR-5, 48 h, read-out: GI; procedure, shortened: as §1
IMR-32 [19] = test: Growth inhibition of human IMR32 cells at 10 uM after 48 hrs by sulpharhodamine B assay; format: functional; settings: IMR-32, 48 h, read-out: GI; procedure, shortened: as §1
DU-145 [20] = test: Cytotoxicity against human DU145 cells after 48 hrs by sulpharhodamine B assay; format: functional, cell-based; settings: DU-145, 48 h; procedure, shortened: as §2
PC-3 [21] = test: Growth inhibition of human PC3 cells at 20 uM after 48 hrs by sulpharhodamine B assay; format: functional; settings: PC-3, 48 h, read-out: GI; procedure, shortened: as §1
PC-3 [22] = test: Growth inhibition of human PC3 cells at 10 uM after 48 hrs by sulpharhodamine B assay; format: functional; settings: PC-3, 48 h, read-out: GI; procedure, shortened: as §1
MCF7 [23] = test: Growth inhibition of human MCF7 cells at 20 uM after 48 hrs by sulpharhodamine B assay; format: functional; settings: MCF7, 48 h, read-out: GI; procedure, shortened: as §1
DU-145 [24] = test: Growth inhibition of human DU145 cells at 10 uM after 48 hrs by sulpharhodamine B assay; format: functional; settings: DU-145, 48 h, read-out: GI; procedure, shortened: as §1
PC-3 [25] = test: Growth inhibition of human PC3 cells at 30 uM after 48 hrs by sulpharhodamine B assay; format: functional; settings: PC-3, 48 h, read-out: GI; procedure, shortened: as §3
HeLa [26] = test: Growth inhibition of human HeLa cells at 30 uM after 48 hrs by sulpharhodamine B assay; format: functional; settings: read-out: GI; procedure, shortened: as §1
THP-1 [27] = test: Growth inhibition of human THP1 cells at 20 uM after 48 hrs by sulpharhodamine B assay; format: functional; settings: THP-1, 48 h, read-out: GI; procedure, shortened: as §3
MCF7 [28] = test: Growth inhibition of human MCF7 cells at 50 uM after 48 hrs by sulpharhodamine B assay; format: functional; settings: MCF7, 48 h, read-out: GI; procedure, shortened: as §1
HCT-15 [29] = test: Growth inhibition of human HCT15 cells at 5 uM after 48 hrs by sulpharhodamine B assay; format: functional; settings: HCT-15, 48 h, read-out: GI; procedure, shortened: as §1
A549 [30] = test: Growth inhibition of human A549 cells at 20 uM after 48 hrs by sulpharhodamine B assay; format: functional; settings: A549, 48 h, read-out: GI; procedure, shortened: as §1
A549 [31] = test: Growth inhibition of human A549 cells at 5 uM after 48 hrs by sulpharhodamine B assay; format: functional; settings: A549, 48 h, read-out: GI; procedure, shortened: as §1
HCT-15 [32] = test: Cytotoxicity against human HCT15 cells after 48 hrs by sulpharhodamine B assay; format: functional, cell-based; settings: HCT-15, 48 h; procedure, shortened: as §2
HCT-15 [33] = test: Growth inhibition of human HCT15 cells at 10 uM after 48 hrs by sulpharhodamine B assay; format: functional; settings: HCT-15, 48 h, read-out: GI; procedure, shortened: as §1
THP-1 [34] = test: Growth inhibition of human THP1 cells at 50 uM after 48 hrs by sulpharhodamine B assay; format: functional; settings: THP-1, 48 h, read-out: GI; procedure, shortened: as §3
HEp-2 [35] = test: Growth inhibition of human Hep2 cells at 20 uM after 48 hrs by sulpharhodamine B assay; format: functional; settings: HEp-2, 48 h, read-out: GI; procedure, shortened: as §1
DU-145 [36] = test: Growth inhibition of human DU145 cells at 20 uM after 48 hrs by sulpharhodamine B assay; format: functional; settings: DU-145, 48 h, read-out: GI; procedure, shortened: as §1
HEp-2 [37] = test: Cytotoxicity against human Hep2 cells after 48 hrs by sulpharhodamine B assay; format: functional, cell-based; settings: HEp-2, 48 h; procedure, shortened: as §2
THP-1 [38] = test: Growth inhibition of human THP1 cells at 5 uM after 48 hrs by sulpharhodamine B assay; format: functional; settings: THP-1, 48 h, read-out: GI; procedure, shortened: as §3
OVCAR-5 [39] = test: Growth inhibition of human OVCAR5 cells at 50 uM after 48 hrs by sulpharhodamine B assay; format: functional; settings: OVCAR-5, 48 h, read-out: GI; procedure, shortened: as §1
PC-3 [40] = test: Cytotoxicity against human PC3 cells after 48 hrs by sulpharhodamine B assay; format: functional, cell-based; settings: PC-3, 48 h; procedure, shortened: as §2
A549 [41] = test: Cytotoxicity against human A549 cells after 48 hrs by sulpharhodamine B assay; format: functional, cell-based; settings: A549, 48 h; procedure, shortened: as §2
THP-1 [42] = test: Growth inhibition of human THP1 cells at 10 uM after 48 hrs by sulpharhodamine B assay; format: functional; settings: THP-1, 48 h, read-out: GI; procedure, shortened: as §3
A549 [43] = test: Growth inhibition of human A549 cells at 30 uM after 48 hrs by sulpharhodamine B assay; format: functional; settings: A549, 48 h, read-out: GI; procedure, shortened: as §1
PC-3 [44] = test: Growth inhibition of human PC3 cells at 5 uM after 48 hrs by sulpharhodamine B assay; format: functional; settings: PC-3, 48 h, read-out: GI; procedure, shortened: as §3
HEp-2 [45] = test: Growth inhibition of human Hep2 cells at 50 uM after 48 hrs by sulpharhodamine B assay; format: functional; settings: HEp-2, 48 h, read-out: GI; procedure, shortened: as §1
IMR-32 [46] = test: Growth inhibition of human IMR32 cells at 20 uM after 48 hrs by sulpharhodamine B assay; format: functional; settings: IMR-32, 48 h, read-out: GI; procedure, shortened: as §1
MCF7 [47] = test: Growth inhibition of human MCF7 cells at 30 uM after 48 hrs by sulpharhodamine B assay; format: functional; settings: MCF7, 48 h, read-out: GI; procedure, shortened: as §1

C=C[C@@](C)(/C=C/c1ccc(OC(C)=O)cc1)CCC=C(C)C [ACETYLBAKUCHIOL]
inhibition of growth at 50 µM (IMR-32 [1]): 71%
IC50 (MCF7 [2]): 25 µM
inhibition of growth at 30 µM (THP-1 [3]): 63%
inhibition of growth at 5 µM (DU-145 [4]): 19%
inhibition of growth at 50 µM (PC-3 [5]): 67%
IC50 (THP-1 [6]): 18 µM
inhibition of growth at 30 µM (IMR-32 [7]): 59%
inhibition of growth at 20 µM (HCT-15 [8]): 57%
inhibition of growth at 5 µM (IMR-32 [9]): 27%
inhibition of growth at 10 µM (A549 [10]): 22%
inhibition of growth at 30 µM (HEp-2 [11]): 51%
inhibition of growth at 10 µM (MCF7 [12]): 31%
inhibition of growth at 50 µM (HeLa [13]): 63%
inhibition of growth at 5 µM (MCF7 [14]): 15%
inhibition of growth at 5 µM (HEp-2 [15]): 14%
IC50 (SF-295): 8 µM
inhibition of growth at 50 µM (A549 [16]): 72%
inhibition of growth at 10 µM (HEp-2 [17]): 30%
inhibition of growth at 30 µM (OVCAR-5 [18]): 62%
inhibition of growth at 10 µM (IMR-32 [19]): 34%
IC50 (DU-145 [20]): 26 µM
inhibition of growth at 20 µM (PC-3 [21]): 45%
inhibition of growth at 10 µM (PC-3 [22]): 32%
inhibition of growth at 20 µM (MCF7 [23]): 44%
inhibition of growth at 10 µM (DU-145 [24]): 29%
inhibition of growth at 30 µM (PC-3 [25]): 60%
inhibition of growth at 30 µM (HeLa [26]): 45%
inhibition of growth at 20 µM (THP-1 [27]): 50%
inhibition of growth at 50 µM (MCF7 [28]): 75%
inhibition of growth at 5 µM (HCT-15 [29]): 31%
inhibition of growth at 20 µM (A549 [30]): 1%
inhibition of growth at 5 µM (A549 [31]): 13%
IC50 (HCT-15 [32]): 11 µM
inhibition of growth at 10 µM (HCT-15 [33]): 46%
inhibition of growth at 50 µM (THP-1 [34]): 81%
inhibition of growth at 20 µM (HEp-2 [35]): 46%
inhibition of growth at 20 µM (DU-145 [36]): 42%
IC50 (HEp-2 [37]): 20 µM
inhibition of growth at 5 µM (THP-1 [38]): 34%
inhibition of growth at 50 µM (OVCAR-5 [39]): 71%
IC50 (PC-3 [40]): 23 µM
IC50 (A549 [41]): 40 µM
inhibition of growth at 10 µM (THP-1 [42]): 44%
inhibition of growth at 30 µM (A549 [43]): 60%
inhibition of growth at 5 µM (PC-3 [44]): 21%
inhibition of growth at 50 µM (HEp-2 [45]): 52%
inhibition of growth at 20 µM (IMR-32 [46]): 48%
inhibition of growth at 30 µM (MCF7 [47]): 56%

From ChEMBL document CHEMBL1944511, “Bakuchiol derivatives as novel and potent cytotoxic agents: a report” (Eur J Med Chem, 2012)
